Measured values: ChEMBL document CHEMBL1129271, “Synthesis and biological evaluation of certain alkenyldiarylmethanes as anti-HIV-1 agents which act as non-nucleoside reverse transcriptase inhibitors” (J Med Chem, 1996)
The source made the active and inactive calls. The calls are words filed in the database; no cut-off is given here.

Experiments:
[1] = test system: CCRF-CEM; experiment: 50% cytotoxic concentration for mock-infected CEM cells; assay type: functional, cell-based; details: Homo sapiens
Summary of the method: (§1)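 XTT-based microtiter assay of protection from HIV-1 cytopathic effect in CEM-SS cells, read as percent of uninfected drug-free control. EC50 is the concentration giving 50% protection in infected cultures. IC50 is the concentration giving 50% death of mock-infected cells. Values are averages of at least two determinations. Results were confirmed by supernatant RT and p24 levels.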

[2] = test system: CCRF-CEM; experiment: (§2) The compound was evaluated for prevention of the cytopathic effect of HIV-1 for cytopathicity of HIV-1RF in CEM-SS cells; NA= not active; assay type: functional, cell-based, Homo sapiens; summary of the method: as §1
[3] = test system: CCRF-CEM; experiment: The compound was tested for cytotoxicity in CEM-SS cells for mock-infected CEM cells.; assay type: functional, cell-based; details: Homo sapiens; summary of the method: as §1
[4] = test system: CCRF-CEM; experiment: The compound was evaluated for prevention of the cytopathic effect of HIV-1 for cytopathicity of HIV-1RF in CEM-SS cells.; assay type: functional, cell-based; details: Homo sapiens; summary of the method: as §1
[5] = (§3) The therapeutic index of the compound is evaluated.; assay type: functional
[6] = test system: CCRF-CEM; experiment: as §2; assay type: functional, cell-based; details: Homo sapiens; summary of the method: as §1
[7] = as §3; details: read-out: IC50/EC50

SMILES | EC50 [2] | EC50 [4] | IC50 [1] | IC50 [3] | further results
CCCCCC=C(c1cc(Br)cc(C(=O)OC)c1OC)c1cc(Br)cc(C(=O)OC)c1OC | Not Active |  |  | 44 µM | 
CCCCCC=C(c1cc(Cl)c(O)c(C(=O)O)c1)c1cc(Cl)c(O)c(C(=O)O)c1 |  | > 91.5 µM | > 91.5 µM |  | 
CCCCCCCCCCCCCCCC=C(c1cc(Br)c(OC)c(C(=O)OC)c1)c1cc(Br)c(OC)c(C(=O)OC)c1 |  | > 28 µM |  | > 28 µM | 
CCCCCCCCCC=C(c1cc(Br)c(OC)c(C(=O)OC)c1)c1cc(Br)c(OC)c(C(=O)OC)c1 |  | > 30 µM |  | > 30 µM | 
CCCCCC=C(c1cc(Cl)c(O)c(C(=O)NO)c1)c1cc(Cl)c(O)c(C(=O)NO)c1 | Not Active |  |  | 37 µM | 
CCCCCC=C(c1cc(Cl)c(OC)c(C(=O)O)c1)c1cc(Cl)c(OC)c(C(=O)O)c1 |  |  | 84 µM |  | NA [6]: inactive
CCCCCC=C(c1cc(Br)c(O)c(C(=O)O)c1)c1cc(Br)c(O)c(C(=O)O)c1.N.N | Not Active |  |  | 150 µM | 

Second part, led by results:

EC50 [2] | EC50 [4] | SMILES | IC50 [1] | IC50 [3] | further results
Not Active |  | CCCCCC=C(c1cc(Cl)c(OC)c(C(N)=O)c1)c1cc(Cl)c(OC)c(C(N)=O)c1 | 31 µM |  | 
Not Active |  | CCCCCC=C(c1cc(Cl)c(OC)c(C(=O)NC)c1)c1cc(Cl)c(OC)c(C(=O)NC)c1 | 21 µM |  | 
 | 16 µM | CCCCCC=C(c1cc(Cl)c(OC)c(C(=O)OC)c1)c1cc(Cl)c(OC)c(C(=O)OC)c1 | > 29.1 µM |  | IC50/EC50 [5]: > 1.8
 | 8 µM | COC(=O)c1cc(C(=CCCBr)c2cc(Cl)c(OC)c(C(=O)OC)c2)cc(Cl)c1OC |  | 18 µM | selectivity ratio [7]: 2.2
Not Active |  | CCCCCC=C(c1cc(Cl)c(OC)c(C(=O)N(C)C)c1)c1cc(Cl)c(OC)c(C(=O)N(C)C)c1 | 21 µM |  | 
